# From ChEMBL document CHEMBL1949558, “Hypoxylonols C-F, benzo[j]fluoranthenes from Hypoxylon truncatum” (J Nat Prod, 2012)
# Columns and labels:
# HUVEC = assay: Antiangiogenic activity in HUVEC assessed as inhibition of cell proliferation after 72 hrs by MTT assay; assay type: functional, cell-based; settings: Homo sapiens
# How it was run: (§1)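 Cells were purchased and seeded at 3000/well on collagen-coated plates for 3 h at 37 °C, 5% CO2: HUVECs in EGM-2, HUAECs in EGM-2MV. The medium was then swapped to 1% FBS-EBM-2 for 21 h. VEGF (1 nM) and samples were added for 72 h. Proliferation was read with WST-8 at 450 nm, and inhibition was expressed as IC50.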
# [1] = Antiangiogenic activity in HUAEC assessed as inhibition of cell proliferation after 72 hrs by MTT assay; assay type: functional; settings: Homo sapiens; how it was run: as §1
SMILES,IC50 (HUVEC) [µM],IC50 [1] [µM]
CO[C@H]1C[C@H](O)C2=C3c4cccc(O)c4C(=O)C[C@@H]3c3ccc(O)c1c32 [HYPOXYLONOL B],24,24
O=C1C[C@H]2C(=C3c4c2ccc(O)c4[C@H](O)C[C@@H]3O)c2cccc(O)c21 [HYPOXYLONOL F],17,14
CCO[C@H]1C[C@H](O)C2=C3c4cccc(O)c4C(=O)C[C@@H]3c3ccc(O)c1c32 [HYPOXYLONOL A],15,16
O=C1C[C@H]2C(=C3c4c2ccc(O)c4[C@@H](O)C[C@@H]3O)c2cccc(O)c21 [HYPOXYLONOL C],21,16
CO[C@@H]1C[C@H](O)C2=C3c4cccc(O)c4C(=O)C[C@@H]3c3ccc(O)c1c32 [HYPOXYLONOL E],7.4,4.1
CCO[C@@H]1C[C@H](O)C2=C3c4cccc(O)c4C(=O)C[C@@H]3c3ccc(O)c1c32 [HYPOXYLONOL D],6.9,6.1
